Measured values from publication PMC6099197 (Clinical Pharmacology and Therapeutics, 2017).

What was measured:
[1] = In vitro solubility in aqueous buffered solutions and biorelevant media; type: physicochemical; settings: for solubility at 24 h: thermodynamic from solid
In short: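 Crystalline succinate salt of test compound (~763 mg, ~600 mg free-form equivalent) added to 250 mL of 50 mM aqueous buffer (HCl/KCl pH 2.0, acetate pH 4.5, phosphate pH 6.8 or 7.5) or FaSSIF v1 (pH 6.5, 3 mM taurocholate, 0.75 mM lecithin) or FeSSIF v1 (pH 5.0, 15 mM bile salt). Held at 37 ± 1°C with magnetic stirring. Liquid separated at 24 h and assayed by HPLC. Top tested level 2.4 mg/mL; triplicate, mean reported.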

pKa = type: physicochemical
[2] = Food effect study A2103, single-dose PK in healthy volunteers; type: in vivo, human; settings: single 600 mg dose

With CN(C)C(=O)c1cc2cnc(Nc3ccc(N4CCNCC4)cn3)nc2n1C1CCCC1 [Ribociclib] the solubility ([1]; acidic media) was ≤ 200000 µg/mL, the solubility at 24 h ([1]; aqueous buffered solution, 37 °C, pH 2, aqueous buffer) was > 2400 µg/mL and the solubility at 24 h ([1]; biorelevant medium FaSSIF v1, 37 °C, pH 6.5, fassif) was > 2400 µg/mL. For the same compound, the solubility at 24 h ([1]; biorelevant medium FeSSIF v1, 37 °C, pH 5, fessif) was > 2200 µg/mL, the pKa (pKa; pKa1 (base)) was 8.6 and the pKa (pKa; pKa2 (base)) was 5.5. The half-life ([2]; both, human, plasma, oral, 600 mg, T1/2, Geo-mean (CV% Geo-mean), fed state (high-fat, high-calorie meal)) was 33.6 h and the “Tmax fed minus fasted, difference of the medians (90% CI)” value [2] was 1 (–2, 8) h.
